Tests used:
[1] = target: T1, Amyloid-beta precursor protein (Homo sapiens, UniProt P05067); assay: Inhibition of gamma-secretase assessed as reduction of cell A-beta-40 level
[2] = target: T1, Amyloid-beta precursor protein; assay: Inhibition of gamma-secretase assessed as reduction of membrane A-beta-40 level
Procedure, shortened: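 Membrane-based γ-secretase assay with Aβ40 as read-out; IC50 in nM, reported as means of two experiments.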

T1 sequence (P05067 whole entry): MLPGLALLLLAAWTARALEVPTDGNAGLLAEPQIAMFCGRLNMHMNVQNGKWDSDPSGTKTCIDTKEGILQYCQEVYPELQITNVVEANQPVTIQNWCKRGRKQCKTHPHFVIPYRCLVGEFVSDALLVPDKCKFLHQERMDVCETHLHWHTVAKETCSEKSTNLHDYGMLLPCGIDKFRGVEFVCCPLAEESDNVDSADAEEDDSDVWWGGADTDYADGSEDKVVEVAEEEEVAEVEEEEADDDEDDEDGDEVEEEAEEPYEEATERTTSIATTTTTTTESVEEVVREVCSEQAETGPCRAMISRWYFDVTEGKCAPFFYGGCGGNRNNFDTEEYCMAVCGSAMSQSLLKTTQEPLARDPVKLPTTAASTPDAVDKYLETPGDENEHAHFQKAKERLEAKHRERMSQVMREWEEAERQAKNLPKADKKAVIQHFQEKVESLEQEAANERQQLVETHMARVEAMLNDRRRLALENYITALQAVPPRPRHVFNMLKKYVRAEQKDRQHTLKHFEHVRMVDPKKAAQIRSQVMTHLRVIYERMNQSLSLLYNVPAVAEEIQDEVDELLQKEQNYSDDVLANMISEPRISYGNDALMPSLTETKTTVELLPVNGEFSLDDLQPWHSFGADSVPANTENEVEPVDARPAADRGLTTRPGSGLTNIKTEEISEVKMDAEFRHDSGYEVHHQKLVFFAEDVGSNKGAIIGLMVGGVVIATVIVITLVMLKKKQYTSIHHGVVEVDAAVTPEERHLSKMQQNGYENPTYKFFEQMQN

Structure (SMILES): CC[C@@H]1CCC[C@H](C2(OC(=O)N3CCC(N4CCCCC4)CC3)CC2)N1S(=O)(=O)c1cc(F)cc(F)c1 [1-((2R,6R)-1-(3,5-difluorophenylsulfonyl)-6-ethylpiperidin-2-yl)cyclopropyl 4-(piperidin-1-yl)piperidine-1-carboxylate]
- IC50 [1]: 144 nM
- IC50 [2]: 29 nM

Structure (SMILES): CC[C@@H]1CCC[C@H](C2(OC(=O)N3CCC(CCO)(OC)CC3)CC2)N1S(=O)(=O)c1ccc(Cl)cc1 [1-((2R,6R)-1-(4-chlorophenylsulfonyl)-6-ethylpiperidin-2-yl)cyclopropyl 4-(2-hydroxyethyl)-4-methoxypiperidine-1-carboxylate]
- IC50 [1]: 20 nM
- IC50 [2]: 9 nM

Structure (SMILES): CC[C@@H]1CCC[C@H](C2(OC(=O)N3CCN(C(C)(C)CO)CC3)CC2)N1S(=O)(=O)c1ccc(F)cc1 [1-((2R,6R)-6-ethyl-1-(4-fluorophenylsulfonyl)piperidin-2-yl)cyclopropyl 4-(1-hydroxy-2-methylpropan-2-yl)piperazine-1-carboxylate]
- IC50 [1]: 25 nM
- IC50 [2]: 10 nM

Structure (SMILES): O=C(OC1([C@H]2CCC[C@@H](c3cc(F)cc(F)c3)N2S(=O)(=O)c2ccc(Cl)cc2)CC1)N1CCC(N2CCCCC2)CC1 [1-((2R,6S)-1-(4-chlorophenylsulfonyl)-6-(3,5-difluorophenyl)piperidin-2-yl)cyclopropyl 4-(piperidin-1-yl)piperidine-1-carboxylate]
- IC50 [2]: 0.3 nM

Structure (SMILES): CC[C@@H]1CCC[C@H](C2(OC(=O)N3CCN(CCO)[C@@H](C)C3)CC2)N1S(=O)(=O)c1ccc(Cl)cc1 [(S)-1-((2R,6R)-1-(4-chlorophenylsulfonyl)-6-ethylpiperidin-2-yl)cyclopropyl 4-(2-hydroxyethyl)-3-methylpiperazine-1-carboxylate]
- IC50 [1]: 10 nM
- IC50 [2]: 13 nM
